Data taken from ChEMBL document CHEMBL1275294, “Synthesis and anticancer activity evaluation of 4-thiazolidinones containing benzothiazole moiety” (2010).
Active and inactive are the calls of the source. No cut-off for these calls is given here.

Experiments:
RPMI-8226 [1] = test: Anticancer activity against human RPMI8226 cells assessed as cell growth at 10 uM after 48 hrs by SRB assay; assay type: functional; conditions: RPMI-8226, 48 h, read-out: Activity
Outline: (§1)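 NCI primary screen: compound added at a single concentration of 10^-5 M to the human tumor cell line panel, 48 h incubation, end-point by sulforhodamine B protein staining read spectrophotometrically. Result expressed as percent growth of treated cells relative to untreated control cells.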

NCI60 = test: Anticancer activity against human NCI60 cells assessed as cell growth inhibition after 48 hrs by SRB assay; assay type: functional, cell-based
Outline: (§2)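 NCI full panel of about 60 human tumor cell lines, five 10-fold dilutions from 10^-4 to 10^-8 M, 48 h continuous exposure, SRB protein assay read spectrophotometrically. Percent growth from time-zero, untreated-control and treated absorbances. GI50 is the molar concentration giving 50% net growth inhibition, TGI total inhibition, LC50 50% net cell death. Mean graph midpoints include insensitive lines at the top concentration.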

[2] = Anticancer activity against human NCI60 cells assessed as cell growth at 10 uM after 48 hrs by SRB assay; assay type: functional; conditions: NCI60, 48 h, read-out: Activity; outline: as §1
ACHN = test: Growth inhibition of human ACHN cells after 48 hrs by SRB assay; assay type: functional; outline: as §2
T47D = test: Growth inhibition of human T47D cells after 48 hrs by SRB assay; assay type: functional; outline: as §2
SNB-75 [3] = test: Anticancer activity against human SNB75 cells assessed as cell growth at 10 uM after 48 hrs by SRB assay; assay type: functional; conditions: SNB-75, 48 h, read-out: Activity; outline: as §1
MCF7 = test: Growth inhibition of human MCF7 cells after 48 hrs by SRB assay; assay type: functional; conditions: MCF7, 48 h; outline: as §2
UACC-62 = test: Growth inhibition of human UACC62 cells after 48 hrs by SRB assay; assay type: functional; conditions: UACC-62, 48 h; outline: as §2
SF-295 [4] = test: Growth inhibition of human SF295 cells after 48 hrs by SRB assay; assay type: functional; conditions: SF-295, 48 h; outline: as §2
SNB-19 = test: Growth inhibition of human SNB19 cells after 48 hrs by SRB assay; assay type: functional; conditions: SNB-19, 48 h; outline: as §2
U-251 = test: Growth inhibition of human U251 cells after 48 hrs by SRB assay; assay type: functional; conditions: U-251, 48 h; for TGI: read-out: pTGI (converted); outline: as §2
PC-3 = test: Growth inhibition of human PC3 cells after 48 hrs by SRB assay; assay type: functional; conditions: PC-3, 48 h; outline: as §2
MDA-MB-435 = test: Growth inhibition of human MDA-MB-435 cells after 48 hrs by SRB assay; assay type: functional; conditions: MDA-MB-435, 48 h; outline: as §2
SF-539 = test: Growth inhibition of human SF539 cells after 48 hrs by SRB assay; assay type: functional; conditions: SF-539, 48 h; outline: as §2
OVCAR-4 = test: Growth inhibition of human OVCAR4 cells after 48 hrs by SRB assay; assay type: functional; conditions: OVCAR-4, 48 h; outline: as §2
HCT-116 = test: Growth inhibition of human HCT116 cells after 48 hrs by SRB assay; assay type: functional; conditions: HCT-116, 48 h; outline: as §2
BT-549 = test: Growth inhibition of human BT549 cells after 48 hrs by SRB assay; assay type: functional; conditions: BT-549, 48 h; for TGI: read-out: pTGI (converted); outline: as §2
[5] = Growth inhibition of human NCI-ADR-RES cells after 48 hrs by SRB assay; assay type: functional; outline: as §2
NCI-H23 = test: Growth inhibition of human NCI-H23 cells after 48 hrs by SRB assay; assay type: functional; conditions: NCI-H23, 48 h; outline: as §2
HOP-92 [6] = test: Growth inhibition of human HOP92 cells after 48 hrs by SRB assay; assay type: functional; conditions: HOP-92, 48 h; outline: as §2
SF-295 [7] = test: Anticancer activity against human SF295 cells assessed as cell growth at 10 uM after 48 hrs by SRB assay; assay type: functional; conditions: SF-295, 48 h, read-out: Activity; outline: as §1
HOP-92 [8] = test: Anticancer activity against human HOP92 cells assessed as cell growth at 10 uM after 48 hrs by SRB assay; assay type: functional; conditions: HOP-92, 48 h, read-out: Activity; outline: as §1
UO-31 = test: Anticancer activity against human UO31 cells assessed as cell growth at 10 uM after 48 hrs by SRB assay; assay type: functional; conditions: UO-31, 48 h, read-out: Activity; outline: as §1
HL-60(TB) = test: Growth inhibition of human HL-60(TB) cells after 48 hrs by SRB assay; assay type: functional; conditions: HL-60, 48 h
Outline: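 NCI 60-cell-line screen, five 10-fold dilutions of the compound, 48-h continuous drug exposure. Cell growth is measured with the sulforhodamine B protein stain and read spectrophotometrically against untreated controls and a time-zero plate (Tz). GI50 is the molar concentration giving 50% net growth inhibition. Values outside the tested range are reported as above or below the extreme concentration.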

LOX IMVI = test: Growth inhibition of human LOXIMVI cells after 48 hrs by SRB assay; assay type: functional; outline: as §2
SR = test: Anticancer activity against human SR cells assessed as cell growth at 10 uM after 48 hrs by SRB assay; assay type: functional; conditions: read-out: Activity; outline: as §1
RPMI-8226 [9] = test: Growth inhibition of human RPMI8226 cells after 48 hrs by SRB assay; assay type: functional; conditions: RPMI-8226, 48 h; outline: as §2
DU-145 = test: Growth inhibition of human DU145 cells after 48 hrs by SRB assay; assay type: functional; conditions: DU-145, 48 h; outline: as §2
A498 = test: Growth inhibition of human A498 cells after 48 hrs by SRB assay; assay type: functional; conditions: A498, 48 h; outline: as §2
OVCAR-3 = test: Growth inhibition of human OVCAR-3 cells after 48 hrs by SRB assay; assay type: functional; conditions: OVCAR-3, 48 h; outline: as §2
KM12 = test: Growth inhibition of human KM12 cells after 48 hrs by SRB assay; assay type: functional; conditions: KM12, 48 h; outline: as §2
SK-MEL-28 = test: Growth inhibition of human SK-MEL-28 cells after 48 hrs by SRB assay; assay type: functional; conditions: SK-MEL-28, 48 h; outline: as §2
SNB-75 [10] = test: Growth inhibition of human SNB75 cells after 48 hrs by SRB assay; assay type: functional; conditions: SNB-75, 48 h; outline: as §2
SW-620 = test: Growth inhibition of human SW620 cells after 48 hrs by SRB assay; assay type: functional; conditions: SW-620, 48 h; outline: as §2
NCI-H226 = test: Growth inhibition of human NCI-H226 cells after 48 hrs by SRB assay; assay type: functional; conditions: NCI-H226, 48 h; outline: as §2
RXF 393 = test: Anticancer activity against human RXF393 cells assessed as cell growth at 10 uM after 48 hrs by SRB assay; assay type: functional; conditions: RXF 393, 48 h, read-out: Activity; outline: as §1

In the case of `CCOC(=O)c1ccc(NC(=O)COc2ccc(Cl)cc2/C=C2\SC(=S)N(Nc3nc4ccccc4s3)C2=O)cc1`, the growth at 10 µM (RPMI-8226 [1]) is reported as 20%, the “growth inhibition (GI)” value (NCI60) is reported as “inactive” and the growth at 10 µM [2] is reported as 74.7%.

Molecule `COc1ccc(NC(=O)COc2ccc(Cl)cc2/C=C2\S/C(=N/c3nc4ccc(C)cc4s3)NC2=O)cc1` has a GI50 (ACHN) of 6.46 µM, a TGI (ACHN; read-out: pTGI (converted)) of 66.1 µM and a GI50 (T47D) of 4.79 µM. It also gave a TGI (T47D; read-out: pTGI) greater than 100 µM, a growth at 10 µM (SNB-75 [3]) of -86.5% and a GI50 (MCF7) of 4.27 µM. For the same molecule, the TGI (MCF7; read-out: pTGI) was greater than 100 µM, the GI50 (UACC-62) was 5.37 µM and the TGI (UACC-62; read-out: pTGI (converted)) was 39.8 µM. It also gave a GI50 (SF-295 [4]) of 3.39 µM, a TGI (SF-295 [4]; read-out: pTGI (converted)) of 15.5 µM and a GI50 (SNB-19) of 5.5 µM. It also gave a TGI (SNB-19; read-out: pTGI (converted)) of 25.1 µM, a GI50 (U-251) of 5.01 µM and a TGI (U-251) of 20 µM. It also gave a GI50 (PC-3) of 4.9 µM, a TGI (PC-3; read-out: pTGI) greater than 100 µM and a GI50 (MDA-MB-435) of 10 µM. For the same molecule, the TGI (MDA-MB-435; read-out: pTGI (converted)) was 34.7 µM, the GI50 (SF-539) was 1780 nM and the TGI (SF-539; read-out: pTGI (converted)) was 3.63 µM. For the same molecule, the “growth inhibition (GI)” value (NCI60) was “Active”, the GI50 (OVCAR-4) was 6.03 µM and the TGI (OVCAR-4; read-out: pTGI) was greater than 100 µM. For the same molecule, the growth at 10 µM [2] was -36.9%, the GI50 (HCT-116) was 4.57 µM and the TGI (HCT-116; read-out: pTGI (converted)) was 34.7 µM. It also gave a GI50 (BT-549) of 6.03 µM, a TGI (BT-549) of 27.5 µM and a GI50 [5] of 6.76 µM. It also gave a TGI ([5]; read-out: pTGI) greater than 100 µM, a GI50 (NCI-H23) of 7.76 µM and a TGI (NCI-H23; read-out: pTGI (converted)) of 25.1 µM. For the same molecule, the GI50 (HOP-92 [6]) was 457 nM and the TGI (HOP-92 [6]; read-out: pTGI (converted)) was 10.2 µM.

For `CCN(CC)c1ccc(/C=C2\S/C(=N/c3nc4ccc(C)cc4s3)NC2=O)cc1`, the growth at 10 µM (SF-295 [7]) was 22.5%, the “growth inhibition (GI)” value (NCI60) was “inactive” and the growth at 10 µM [2] was 69%.

With `Cc1ccc2nc(/N=C3\NC(=O)/C(=C/c4ccc(Cl)cc4)S3)sc2c1` the growth at 10 µM (SF-295 [7]) was 4.01%, the “growth inhibition (GI)” value (NCI60) was “inactive” and the growth at 10 µM [2] was 56.5%.

For `Cc1ccc2nc(/N=C3\NC(=O)/C(=C/c4cc(Cl)ccc4OCC(N)=O)S3)sc2c1`, the growth at 10 µM (HOP-92 [8]) was 51.4%, the “growth inhibition (GI)” value (NCI60) was “inactive” and the growth at 10 µM [2] was 91.8%.

With `COc1ccc(NC(=O)COc2ccc(/C=C3\SC(=S)N(Nc4nc5ccccc5s4)C3=O)cc2OC)cc1` the “growth inhibition (GI)” value (NCI60) was “inactive”, the growth at 10 µM [2] was 107% and the growth at 10 µM (UO-31) was 78.6%.

With `COc1ccc(NC(=O)COc2ccc(Cl)cc2/C=C2\SC(=S)N(Nc3nc4ccccc4s3)C2=O)cc1` the GI50 (HL-60(TB)) was 2290 nM, the TGI (HL-60(TB); read-out: pTGI (converted)) was 6.92 µM and the GI50 (LOX IMVI) was 1660 nM. It also gave a TGI (LOX IMVI; read-out: pTGI (converted)) of 3.24 µM, a growth at 10 µM (SR) of -71.5% and a GI50 (RPMI-8226 [9]) of 5.37 µM. The TGI (RPMI-8226 [9]; read-out: pTGI (converted)) was 12.9 µM, the GI50 (DU-145) was 2090 nM and the TGI (DU-145; read-out: pTGI (converted)) was 3.98 µM. For the same molecule, the GI50 (U-251) was 2.95 µM, the TGI (U-251) was 9.33 µM and the GI50 (A498) was 2570 nM. The TGI (A498; read-out: pTGI (converted)) was 5.75 µM, the GI50 (OVCAR-3) was 2000 nM and the TGI (OVCAR-3; read-out: pTGI (converted)) was 3.72 µM. For the same molecule, the GI50 (KM12) was 2240 nM, the TGI (KM12; read-out: pTGI (converted)) was 4.9 µM and the GI50 (SK-MEL-28) was 2190 nM. For the same molecule, the TGI (SK-MEL-28; read-out: pTGI (converted)) was 4.47 µM, the “growth inhibition (GI)” value (NCI60) was “Active” and the growth at 10 µM [2] was 50.4%. The GI50 (SNB-75 [10]) was 1580 nM, the TGI (SNB-75 [10]; read-out: pTGI (converted)) was 9.55 µM and the GI50 (BT-549) was 3.02 µM. It also gave a TGI (BT-549) of 8.91 µM, a GI50 (SW-620) of 2450 nM and a TGI (SW-620; read-out: pTGI (converted)) of 6.31 µM. The GI50 (NCI-H226) was 2950 nM and the TGI (NCI-H226; read-out: pTGI (converted)) was 6.92 µM.

With `CCN(CC)c1ccc(/C=C2\SC(=S)N(Nc3nc4ccccc4s3)C2=O)cc1` the “growth inhibition (GI)” value (NCI60) was “inactive”, the growth at 10 µM [2] was 98.5% and the growth at 10 µM (UO-31) was 77.3%.

With `COc1ccc(/C=C2\S/C(=N/c3nc4ccc(C)cc4s3)NC2=O)cc1` the “growth inhibition (GI)” value (NCI60) was “inactive”, the growth at 10 µM [2] was 106% and the growth at 10 µM (UO-31) was 80.4%.

For `COc1cc(/C=C2\SC(=S)N(Nc3nc4ccccc4s3)C2=O)ccc1O`, the “growth inhibition (GI)” value (NCI60) was “inactive”, the growth at 10 µM [2] was 97.7% and the growth at 10 µM (RXF 393) was -0.71%.
